Test results: ChEMBL document CHEMBL4382230, “Structure-activity relationships, biological evaluation and structural studies of novel pyrrolonaphthoxazepines as antitumor agents” (Eur J Med Chem, 2019)
Converted amounts (≈) assume the structure as drawn. The source made the active and inactive calls. No cut-off for these calls is given here.

Assays:
HL-60 [1] = assay: Induction of autophagy in human HL60 cells assessed as […] in LC3B-2 levels at 10 uM after 16 hrs in presence of lysosomal inhibitor chloroquine by immunoblot analysis; format: functional, cell-based
In short: (§1)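 HL-60 in serum-supplemented RPMI 1640, or starved in Earle's Balanced Salts for 15 min beforehand, then treated with 10 μM compound with or without 40 μM chloroquine for 1 h 45 min or 16 h. LC3B-II measured by immunoblot, densitometry normalized to actin, three independent experiments, Student's T-test.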

HL-60 [2] = assay: Cytotoxicity against human HL60 cells assessed as reduction in cell viability after 72 hrs by alamar blue assay; format: functional, cell-based; details: HL-60, 72 h
In short: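 HL-60 at 300,000 cells/ml treated in triplicate with compound or vehicle (0.1% v/v DMSO) for 72 h. Cells then incubated in 10% (v/v) AlamarBlue and fluorescence read at excitation 544 nm, emission 590 nm. IC50 is the mean of at least three separate determinations.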

A549 = assay: Cytotoxicity against human A549 cells assessed as reduction in cell survival at 0.1 to 10 uM after 18 hrs by MTT assay; format: functional, cell-based
In short: (§2)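 Seeded at 2,500 cells/well in medium with 10% serum. After adhesion, exposed to 0.1, 1 and 10 μM in medium with 5% serum for 18 h. Medium then replaced with fresh medium containing 1.2 mM MTT for 4 h; formazan dissolved in DMSO, absorbance at 540 nm. Results given as % of basal response.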

NCI-H929 [3] = assay: Cytotoxicity against human NCI-H929 cells after 48 hrs by MTT assay; format: functional, cell-based; details: NCI-H929, 48 h
In short: (§3)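 Cells (NCI-H929 in RPMI-1640 GlutaMAX; SCC4 in DMEM GlutaMAX; 10% FBS, 37 °C, 5% CO2) treated with increasing concentrations for 48 h. IC50 is the mean of three independent experiments.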

[4] = Chemical stability of compound in pH 3 aqueous solution assessed as compound remaining after 24 hrs by HPLC analysis; format: physicochemical; details: read-out: Stability
[5] = Apparent solubility of compound in sodium phosphate buffer at 15 uM after 20 mins; format: physicochemical
Tubulin (Homo sapiens) [6] = target: T1, Tubulin (Homo sapiens) (UniProt P68371+Q9H4B7+P0DPH7+P68366+Q13509+Q71U36+P04350+Q3ZCM7+P07437+P68363+Q9BQE3+Q6PEY2+Q13885+Q9BVA1+Q9BUF5); assay: Inhibition of tubulin (unknown origin) polymerization at 27.5 uM measured over 70 mins by turbidity method; format: protein-complex assay
In short: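 Tubulin at 25 µM in GAB buffer (10 mM sodium phosphate, 30% glycerol, 1 mM EGTA, 6 mM MgCl2, 1 mM GTP, pH 6.7) with 27.5 µM compound or DMSO vehicle. Turbidity is read at 355 nm for 70 min at 37 °C. Data are normalized to the initial stable absorbance plateau to correct for compound absorbance.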

PC-9 = assay: Induction of apoptosis in human PC9 cells assessed as increase in caspase-3 expression at 10 uM after 18 hrs by Western blot analysis; format: functional, cell-based
In short: (§4)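 PC9 and HCC827 maintained in DMEM with 10% FBS, then exposed to 10 μM compound for 18 h in 5% serum. Caspase 3 activation and cell cycle proteins examined by western blot.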

SCC-4 = assay: Cytotoxicity against human SCC4 cells after 48 hrs by MTT assay; format: functional, cell-based; details: SCC-4, 48 h; in short: as §3
NCI-H929 [7] = assay: Induction of apoptosis in human NCI-H929 cells at 500 nM after 48 hrs by Annexin V/propidium iodide staining-based flow cytometric analysis relative to control; format: functional
In short: (§5)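 Seeding density: NCI-H929 and Ca9.22 at 30×10^4 cells/mL, SCC4 at 15×10^4 cells/mL. Cells exposed 48 h to compound (500 nM; 50 μM in SCC4 for one compound) or vehicle (1% EtOH v/v). Annexin V/PI staining, flow cytometry, 10,000 cells gated on vehicle-treated cells. Three independent experiments, mean ± S.E.M, T-test.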

HCC827 [8] = assay: Induction of apoptosis in human HCC827 cells assessed as reduction in cyclin D1 expression at 10 uM after 18 hrs by Western blot analysis; format: functional, cell-based; in short: as §4
Ca9-22 [9] = assay: Induction of apoptosis in human Ca9-22 cells at 500 nM after 48 hrs by Annexin V/propidium iodide staining-based flow cytometric analysis relative to control; format: functional, cell-based; in short: as §5
NB-4 = assay: Cell cycle arrest in human NB4 cells assessed as accumulation of cells at G1 phase after 24 hrs by propidium iodide staining-based flow cytometric analysis; format: functional
In short: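 NB4 cultured at 37 °C, 5% CO2 in RPMI-1640 with 10% heat-inactivated FBS. Treated at 50 and 100 nM, 1 and 10 μM for 24 h. Cells fixed/permeabilized in 70% ethanol overnight at 4 °C, then given RNase and 20 μg/ml PI for 30 min. Doublets excluded, 20,000 events per sample; cell-cycle phase distribution analysed.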

HCC827 [10] = assay: Induction of apoptosis in human HCC827 cells assessed as increase in p21 expression at 10 uM after 18 hrs by Western blot analysis; format: functional, cell-based; in short: as §4
HCC827 [11] = assay: Cytotoxicity against human HCC827 cells assessed as reduction in cell survival at 0.1 to 10 uM after 50 to 60 hrs by MTT assay; format: functional, cell-based
HL-60 [12] = assay: Induction of autophagy in serum starved human HL60 cells assessed as increase in LC3B-2 levels at 10 uM after 105 mins in presence of lysosomal inhibitor chloroquine by immunoblot analysis; format: functional, cell-based; in short: as §1
B16-F1 = assay: Cytotoxicity against mouse B16-F1 cells assessed as reduction in cell survival at 0.1 to 10 uM after 18 hrs by MTT assay; format: functional, cell-based; in short: as §2
HCC827 [13] = assay: Cytotoxicity against human HCC827 cells assessed as reduction in cell survival at 0.1 to 10 uM after 18 hrs by MTT assay; format: functional, cell-based; in short: as §2
B16-F10 = assay: Cytotoxicity against mouse B16F10 cells assessed as reduction in cell survival at 0.1 to 10 uM after 18 hrs by MTT assay; format: functional, cell-based; in short: as §2
A2780 = assay: Cytotoxicity against human A2780 cells after 48 hrs by MTT assay; format: functional, cell-based; details: A2780, 48 h
In short: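 Cells seeded at 12,000 to 17,000 per well depending on line, incubated overnight, then given serial dilutions of ligand for 48 h. MTT at 2.5 mg/mL added for 4 h at 37 °C, formazan solubilized overnight (10% SDS, 45% dimethylformamide, pH 5.5), absorbance read at 595/690 nm. IC50 from log-dose response curves; mean ± SE of three independent assays.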

HCC827 [14] = assay: Induction of apoptosis in human HCC827 cells assessed as increase in caspase-3 expression at 10 uM after 18 hrs by Western blot analysis; format: functional, cell-based; in short: as §4
Tubulin (Homo sapiens) [15] = target: T1, Tubulin (Homo sapiens); assay: Binding affinity to tubulin (unknown origin) by analytical ultracentrifugation
Ca9-22 [16] = assay: Cytotoxicity against human Ca9-22 cells after 48 hrs by MTT assay; format: functional, cell-based; details: Ca9-22, 48 h
Ca9-22 [17] = assay: Cytotoxicity against human Ca9-22 cells after 72 hrs by MTT assay; format: functional, cell-based; details: Ca9-22, 72 h

SMILES: CC(=O)OC1=C(c2cccc3ncccc23)Oc2cc3ccccc3cc2-n2cccc21
- Activity (HL-60 [1]): Active
- IC50 (HL-60 [2]): 294 nM
- Activity (A549): Active
- IC50 (NCI-H929 [3]): 363 nM
- remaining at 24 h [4]: 65%
- solubility at 20 min, 15 µM [5]: 0.17 µM (≈ 0.0711 µg/mL)
- inhibition (Tubulin (Homo sapiens) [6]): Active
- Activity (PC-9): Active
- IC50 (SCC-4): 222 nM
- Activity (NCI-H929 [7]): >40%
- Activity (HCC827 [8]): Active
- Activity (Ca9-22 [9]): inactive
- Activity (NB-4): Dose-dependent effect
- Activity (HCC827 [10]): Active
- Activity (HCC827 [11]): inactive
- Activity (HL-60 [12]): Active
- Activity (B16-F1): Active
- Activity (HCC827 [13]): Active
- Activity (B16-F10): Active
- IC50 (A2780): 80 nM
- Activity (HCC827 [14]): Active
- Kb (Tubulin (Homo sapiens) [15]): 7 ×10⁷ /M
- IC50 (Ca9-22 [16]): 13.4 µM
- IC50 (Ca9-22 [17]): 4.5 µM
